UBC13 inh – inhibitors of human UBC13 polyubiquitin chain formation. 0.47% of 330,000 active. inhibition, % at 20 µM. P61088. AID 485273. TR-FRET; in the data active = inhibition above about 45%, passing the limit was not always enough; inconclusive = no clear call, values can overlap the other calls
Target sequence (P61088 whole entry, looked up): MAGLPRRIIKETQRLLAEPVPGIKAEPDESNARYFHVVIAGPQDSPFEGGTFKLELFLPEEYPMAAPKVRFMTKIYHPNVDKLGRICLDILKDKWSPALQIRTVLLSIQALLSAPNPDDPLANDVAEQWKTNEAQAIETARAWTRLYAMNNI
T cruzi repl – T. cruzi replication inhibition | T. cruzi beta-gal in NIH3T3, luminescence, 90 h | inhibition, % (concentration not given with the values) | 1.4% of 300,000 active | AID 1885;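 active = mean inhibition across valid replicates above about 55%, limit read from the data; inconclusive = mean below that limit but half or more replicates reach it; inactive = mean below it, under half of replicates reach it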;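 also: signal also drops with host cell toxicity which is not excluded here; 0% = plate median of DMSO wells and 100% = zero luminescence signal; higher percent means less beta-gal luminescence so fewer parasites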
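Incubation – ≥90 h infection period, 3 h prior cell attachment · System – NIH/3T3 fibroblasts plus reporter T. cruzi · Doses – compound pinned at 50 nL/well, DMSO · Read-out basis – percent inhibition of parasite-derived β-gal signal · Signal – luminescent β-galactosidase signal after 60 min lysis · Also added – 5000 T. cruzi trypomastigotes/well · Medium – Low-serum DMEM with 2% FBS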
AI-2 QS modul – modulators of Vibrio harveyi AI-2 quorum sensing system | Vibrio harveyi JMH597 AI-2 luminescence/OD600 ratio, 9 h; stronger effect = lower value; strain lacks LuxN and CqsS sensors; 0 = neutral-control median | activity change, % at 7.5 µM | 0.4% of 300,000 active; in the data active = activity change below about -75%, passing the limit was not always enough; inconclusive = no clear call, values can overlap the other calls;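 also: luminescence divided by OD600 gain over 9 h not by final OD600 alone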
p-CIP stab down – compounds decreasing mouse p/CIP protein stability | Q05BA5 | F442A p/CIP-EGFP cells, EGFP fluorescence, 16 h | decrease of EGFP signal, % at 10 µM | 0.01% of 290,000 active;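 active = EGFP signal decrease of at least 30% at 10 µM or well 3 SD below plate mean, unless failing retest; inactive = the rest, including hits failing retest or dose response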
PP1 counter – counter-screen for PP5 inhibitors: inhibitors of human PP1-alpha | 0.9% of 320,000 active | purified PP1alpha, OMFP fluorescence | P62136 | inhibition, % at 6.7 µM;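 active = inhibition above the mean inhibition of all tested compounds plus 3 SD, computed separately for each screening campaign, cut at about 15% in these data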
Target sequence (P62136 whole entry, looked up): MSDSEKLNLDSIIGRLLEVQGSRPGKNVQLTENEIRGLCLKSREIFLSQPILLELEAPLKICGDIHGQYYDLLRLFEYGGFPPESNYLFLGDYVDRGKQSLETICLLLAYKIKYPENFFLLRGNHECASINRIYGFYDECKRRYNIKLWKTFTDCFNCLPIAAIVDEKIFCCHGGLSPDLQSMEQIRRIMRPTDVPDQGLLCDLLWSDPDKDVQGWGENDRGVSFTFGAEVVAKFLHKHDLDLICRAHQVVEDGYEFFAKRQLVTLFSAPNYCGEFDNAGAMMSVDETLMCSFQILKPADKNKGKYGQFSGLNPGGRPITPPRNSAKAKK
Casp3 counter – counter-screen for UBC13 inhibitors: human caspase-3 inhibition. shares compounds with UBC13 inh. AID 488856. Recombinant caspase-3, Caspase-Glo 3/7 luminescence, 60 min. 4% of 1,400 active. inhibition, % at 20 µM;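 active = mean inhibition across replicates above about 26%, limit read from the data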;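 also: plate controls were DMSO with caspase-3 for no effect and DMSO wells lacking enzyme for full effect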
UBC13 confirm – confirmation of human UBC13 polyubiquitin inhibitors; AID 488859; 68% of 1,400 active; inhibition, % at 10 µM; shares compounds with UBC13 inh; UBC13 polyubiquitination, TR-FRET, biochemical; in the data active = inhibition above about 45%; inconclusive = no clear call, values can overlap the other calls
Starred values were filed as active, the others as inactive; ? = inconclusive; · = no result shown. Compounds with a hit are over-represented: about 2.8% of the library has one in this group of screens.

SMILES | UBC13 inh | T cruzi repl | AI-2 QS modul | p-CIP stab down | PP1 counter | Casp3 counter | UBC13 confirm
CCCN(CC(=O)Nc1ccccc1C)C(=O)/C=C/c1ccc(OCC)c(OC)c1 | 19 | · | · | · | -2 | · | ·
CCN1CCN(Cc2ccc(NC(=O)c3ccc(C)c(NC(=O)c4cc(-c5ccc(Br)cc5)n[nH]4)c3)cc2C(F)(F)F)CC1 | 72* | 60* | 46 | -7 | 7 | 2 | 65*
CCc1ccc(NC(=O)NCC2CCN(Cc3cccc(Cl)c3)CC2)cc1 | 16 | 40 | 16 | -6 | 3 | · | ·
Cc1cc2nc(NCCCO)n(CC(=O)c3cc(C(C)(C)C)c(O)c(C(C)(C)C)c3)c2cc1C | 70* | · | · | · | 10 | 1 | 49*
COc1ccc(/C=N/NC(=O)Cc2csc(Nc3cccc(C(F)(F)F)c3)n2)c(OC)c1 | 78* | 10 | 18 | -9 | 3 | -2 | 69*
O=C1c2cccc3cc(Br)cc(c23)C(=O)N1Nc1ccc(Br)cc1 | -5 | -9 | 9 | -2 | 2 | · | ·
O=C(COC(=O)CN1C(=O)NC2(CCCCC2)C1=O)Nc1cc(F)ccc1F | -10 | · | · | · | · | · | ·
Cn1cnnc1SCC(=O)NCCc1ccc(Cl)cc1Cl | -5 | -22 | 12 | 22 | -1 | · | ·
CC(C)[C@H](CN1CCC[C@H]1CN1C(N)=NC[C@@H]1Cc1ccccc1)N1C[C@@H](Cc2ccccc2)N(CCc2ccc(Cl)c(Cl)c2)C1=N | 75* | · | · | · | · | 3 | 76*
COc1ccc(CN(Cc2cc3cccc(C)c3n3nnnc23)C(=O)N2CCOCC2)cc1 | 1 | 1 | 21 | -26 | 0 | · | ·
CC1C(=O)C(C)C(c2ccc3c(c2)OCO3)NC1c1ccc2c(c1)OCO2 (stereo unspecified) | -22 | -8 | 13 | -8 | 2 | · | ·
COc1ccccc1CNC(=O)CN1C(=O)NC2(CCCCCCC2)C1=O | -10 | · | · | · | · | · | ·
CCOc1cccc2sc(N(CCCN(C)C)C(=O)c3ccc(S(=O)(=O)N(C)Cc4ccccc4)cc3)nc12 | 76* | 21 | -6 | -8 | 8 | 2 | 111*
O=C(NCCNCCO)C1(C(F)(F)F)C/C(=C\CCO)CCCO1 (stereo unspecified) | 6 | 1 | 8 | · | 2 | · | ·
NC(=O)C1Cc2ccccc2CN1C(=O)c1cc(C2CC2)nn1-c1ccccc1 (stereo unspecified) | 5 | · | · | · | · | · | ·
CC(=O)Nc1ccc(S(=O)(=O)N2CCN(CC(O)COc3ccc4ccccc4c3)CC2)cc1 (stereo unspecified) | 47* | -11 | 23 | -5 | -4 | 0 | 49*
CC1CCN(CCCNC(=O)c2ccc3c(=O)n(Cc4ccc(Cl)cc4)c(=S)[nH]c3c2)CC1 | 53* | 8 | 18 | 0 | 6 | 2 | 73*
CC(=O)Nc1c2c(nn1-c1cccc(Cl)c1)CS(=O)(=O)C2 | 1 | -2 | 28 | -11 | 2 | · | ·
CC1=CC(C)(C)n2c(O)c(N=NC(N)=S)c3c(C)c(C)cc1c32 | 35 | 24 | 26 | -5 | -3 | · | ·
C#CCOCCOCCOCCNc1nc(N2CCN(C(=O)CCCCCCCCCCNC(=O)[C@H](CCCCN)n3cc(C)nn3)CC2)nc(N2CCN(C(=O)CCCCCCCCCCNC(=O)[C@@H]([C@H](C)O)n3cc(C)nn3)CC2)n1 | 117* | · | · | · | 7 | -1 | 111*
CCOc1ccccc1NC(=O)C(OC(=O)c1ccc(O)cc1)c1ccccc1 (stereo unspecified) | 78* | 12 | 27 | -6 | 2 | -2 | 89*
CCOc1ncccc1C(=O)OCC(=O)Nc1cccc(C(C)=O)c1 | 13 | 1 | -1 | -14 | -5 | · | ·
CC1(c2ccccc2)NC(=O)N(CC(=O)Nc2nc(-c3ccccn3)cs2)C1=O (stereo unspecified) | -13 | 34 | 41 | · | 12 | · | ·
CNC(=O)c1ccccc1NC(=O)c1cccc(S(=O)(=O)N2CCC(C)CC2)c1 | 50* | 14 | 30 | -14 | 3 | 2 | 58*
O=C(NCCCN1CCCC1)c1ccc2c(c1)N(Cc1ccccc1)CCS2 | 55* | 26 | 14 | -4 | 2 | -2 | 69*
SMILES | UBC13 inh | T cruzi repl | AI-2 QS modul | p-CIP stab down | PP1 counter | Casp3 counter | UBC13 confirm
CCOC(=O)C1=C(c2ccccc2)O/C(=C(\C(=O)OC)C(F)(F)F)S1 | 51* | 17 | 12 | -14 | 0 | 1 | 44
Cn1c(=O)c2c(nc(NCCOc3ccc(F)cc3)n2C)n(C)c1=O | 14 | -2 | 44 | -7 | -3 | · | ·
COc1ccccc1NC(=O)c1cc(S(=O)(=O)N2CCC3(CC2)OCCO3)ccc1F | 56* | 2 | 34 | 2 | -1 | -4 | 40
CCCc1c(O)nc(SCC(=O)NCc2ccco2)[nH]c1=O | 2 | 7 | 5 | 0 | -1 | · | ·
Brc1ccc2c(c1)CN1CCCC1=N2 | -1 | 28 | 28 | -8 | -6 | · | ·
CCOC(=O)/C(=C\c1cccc(O)c1)c1nc2sc(C)c(C)c2c(=O)[nH]1 | 67* | -10 | -4 | -5 | -2 | -1 | 66*
CC[C@H](C)[C@@H]1NC(=O)c2cc([N+](=O)[O-])cc(F)c2NCCCC[C@@H](C(N)=O)NC(=O)[C@H](CCCCN)NC1=O | 78* | -7 | 11 | -5 | 2 | -1 | 62*
C[C@H](NC(=O)c1ccccc1Cl)C(=O)OCc1cn2cc(Cl)ccc2n1 | 106* | -8 | · | · | -8 | 6 | 4
CCC1(c2ccccc2)NC(=O)N(CC(=O)Nc2cc(S(=O)(=O)N3CCCCCC3)ccc2OC)C1=O (stereo unspecified) | -4 | 29 | 21 | · | 6 | · | ·
Cn1c(CCNC(=O)c2cc(COc3ccc(F)c(F)c3)on2)nc2ccccc21 | 2 | 3 | 14 | -22 | -1 | · | ·
N#Cc1ccsc1NC(=O)C1CCN(C(=O)c2ccc(F)cc2)CC1 | 59* | · | · | · | 0 | 3 | 41

Screens from PubChem BioAssay.
